Data reported in PubChem BioAssay.
Calls of active or inactive are those of the source.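 The calls were made as follows, unless noted: active = viability loss from added drug above about 55%, and viability with drug at most 40%, in both replicates (limit read from the data, passing the limit was not always enough); inconclusive = both conditions met in only one replicate; inactive = neither replicate meets both conditions.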

What was measured:
[1] = Her2 expression decrease, cell viability multiplex – SKBR3 breast tumor cells, AlphaScreen, ATP viability, primary screen (AID 461;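 active = Her2 level under about 52% in both replicate screens, with viability over 70% of control, limit read from the data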;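 as to Her2 level: lower value means less Her2 protein in the cells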;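 as to viability: percent of carrier control wells set as 100% viability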); details: SKBR3 Her2 protein level, 18-24 h, measured here: SKBR3 viability, ATP luminescence, at 10 µM
[2] = biological target: Receptor tyrosine-protein kinase erbB-2 (Homo sapiens) (UniProt P04626); test: as above; details: 18-24 h, at 10 µM, stronger effect = lower value
[3] = reduced viability of SK-BR-3 breast cancer cells – cell-based, 24 h, human, pilot screen (AID 572;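 active = viability at or below 10% of carrier control in both of two separate runs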;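 also: compound exposure lasted between 18 and 24 h rather than exactly 24 h; 100% = carrier-treated control wells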); details: SK-BR-3 viability, CellTiter-Glo luminescence, at 10 µM, stronger effect = lower value
[4] = HUVEC growth inhibition – cell-based, human, primary screen (AID 575;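 active = viability at or below 30% in both replicate assays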;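 also: 100% = median of untreated cell wells with 0.1% DMSO on each plate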); details: HUVEC proliferation, CellTiter-Glo luminescence, 72 h; at 10 µM; stronger effect = lower value
Outline: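 Timing: 72 h treatment at 37 °C; material: HUVEC primary cells; technique: CellTiter-Glo luminescence measuring cellular ATP; controls: vehicle and MePR control wells; measure: percent of median DMSO-control luminescence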

[5] = H69AR cell proliferation blockers – human, duplicate replicates, primary screen (AID 580;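 active = viability at or under a set limit in both replicates, limit being median viability minus 3 SD, cut at about 48% in these data, passing the limit was not always enough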;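 also: 100% = mean luminescence of untreated wells and 0% = no signal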); details: H69AR lung tumor cells viability, ATP luminescence, 72 h; at 10 µM; stronger effect = lower value
[6] = MRP1 drug-resistance reversers in H69AR cells – cell-based, doxorubicin co-treatment, pilot screen (AID 601); details: CellTiter-Glo, 72 h, at 10 µM; for differential viability (reversal): stronger effect = higher value
[7] = yeast transport mutant growth inhibition pilot in 384-well plates, post-Golgi transport modulator project (AID 636; in the data active = inhibition above about 31%); details: absorbance 615 nm, about 18 h, stronger effect = higher value
[8] = growth suppression of yeast trafficking mutant, preliminary HTS, modulators of trafficking downstream of Golgi apparatus project, 1536-format plate, OD 615 nm (AID 637; in the data active = inhibition above about 30%); details: yeast transport mutant growth, absorbance 615 nm, 18 h; stronger effect = higher value
[9] = H69AR cells + 2 uM doxorubicin, measured here: viability with 2 uM doxorubicin, stronger effect = lower value
[10] = H69AR cells, compound alone cytotoxicity

Receptor tyrosine-protein kinase erbB-2 (Homo sapiens), sequence (P04626 whole entry, looked up): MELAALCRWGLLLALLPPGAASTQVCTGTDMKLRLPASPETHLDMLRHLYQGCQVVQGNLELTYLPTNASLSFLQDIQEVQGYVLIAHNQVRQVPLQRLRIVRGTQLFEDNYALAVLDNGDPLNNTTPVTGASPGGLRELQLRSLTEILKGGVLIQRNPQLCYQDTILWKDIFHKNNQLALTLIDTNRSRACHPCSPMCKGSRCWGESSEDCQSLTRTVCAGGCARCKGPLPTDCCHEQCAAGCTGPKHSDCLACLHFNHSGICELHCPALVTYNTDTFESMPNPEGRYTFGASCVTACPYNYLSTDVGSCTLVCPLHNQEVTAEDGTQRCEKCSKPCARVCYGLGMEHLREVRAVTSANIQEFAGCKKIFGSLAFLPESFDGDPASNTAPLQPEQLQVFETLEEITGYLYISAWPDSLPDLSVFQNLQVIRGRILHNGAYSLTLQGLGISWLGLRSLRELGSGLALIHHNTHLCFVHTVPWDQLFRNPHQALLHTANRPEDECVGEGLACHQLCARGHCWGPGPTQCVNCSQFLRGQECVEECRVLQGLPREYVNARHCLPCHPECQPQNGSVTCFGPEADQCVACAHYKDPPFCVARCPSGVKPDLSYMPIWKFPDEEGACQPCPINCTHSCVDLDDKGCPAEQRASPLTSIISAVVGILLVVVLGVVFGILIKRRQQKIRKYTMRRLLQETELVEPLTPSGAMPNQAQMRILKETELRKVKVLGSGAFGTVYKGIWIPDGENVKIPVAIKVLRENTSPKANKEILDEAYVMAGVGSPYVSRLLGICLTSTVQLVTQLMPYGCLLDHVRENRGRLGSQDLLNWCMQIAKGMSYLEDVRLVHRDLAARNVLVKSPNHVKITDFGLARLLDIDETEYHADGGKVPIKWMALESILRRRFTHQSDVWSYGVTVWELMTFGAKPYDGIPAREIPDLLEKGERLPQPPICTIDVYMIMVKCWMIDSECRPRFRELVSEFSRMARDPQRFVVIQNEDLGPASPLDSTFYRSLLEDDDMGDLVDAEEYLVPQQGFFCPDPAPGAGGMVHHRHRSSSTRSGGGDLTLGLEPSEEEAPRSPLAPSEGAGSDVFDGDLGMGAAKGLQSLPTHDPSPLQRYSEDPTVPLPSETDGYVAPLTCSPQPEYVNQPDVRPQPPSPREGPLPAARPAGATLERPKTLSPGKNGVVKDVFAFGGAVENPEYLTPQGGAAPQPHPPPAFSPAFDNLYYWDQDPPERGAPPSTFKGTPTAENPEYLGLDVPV

Row | SMILES | viability [1] | Her2 level [2] | viability [3] | viability [4] | viability [5] | differential viability (reversal) ([6]; H69AR cells + 2 uM doxorubicin) | viability [6, 9] | viability [6, 10] | inhibition [7] | inhibition [8]
1 | CCOC(=O)c1sc(NC(=O)COC(=O)Cn2cnc3ccccc32)c(C(=O)OCC)c1C | 96% | 78% (inactive) | 96% (inactive) | 68.4% (inactive) | 71.2% (inactive) | -8.35% (inactive) | 79.6% | 71.2% | -0.26% (inactive) | -4.44% (inactive)
2 | O=C(CC(Cc1ccccc1)C(=O)O)NCCc1ccc2c(c1)OCO2 (stereo not given) | 90.5% | 122% (inactive) | 90.5% (inactive) | 92% (inactive) | 100% (inactive) | 19.3% (inactive) | 80.8% | 100% | -3.82% (inactive) | -7.17% (inactive)
3 | Fc1ccc(-c2nnc(CN3CCN(c4ncc(C(F)(F)F)cc4Cl)CC3)o2)cc1 | 104% | 87% (inactive) | 104% (inactive) | 63.4% (inactive) | 90.5% (inactive) | -0.76% (inactive) | 91.3% | 90.5% | -1.43% (inactive) | 3.61% (inactive)
4 | O=C(c1cccc(C(=O)N2CCN(c3ccc(F)cc3)CC2)c1)N1CCN(c2ccc(F)cc2)CC1 | 110% | 102% (inactive) | 110% (inactive) | 74% (inactive) | 73.4% (inactive) | 24% (inactive) | 49.4% | 73.4% | 3.51% (inactive) | 2.95% (inactive)
5 | O=C(CSc1nc2cc(Cl)ccc2s1)N1CCN(C(=O)c2ccco2)CC1 | 91% | 84.5% (inactive) | 91% (inactive) | 91.6% (inactive) | 100% (inactive) | 0.815% (inactive) | 99.5% | 100% | -3.87% (inactive) | 0.97% (inactive)
6 | Cc1cccc(N(C)C(=O)c2cc3cc4ccc(C)cc4nc3o2)c1 | 89% | 73.5% (inactive) | 89% (inactive) | 57.1% (inactive) | 12% (active) | -36.7% (inactive) | 48.8% | 12% | -4% (inactive) | -4.26% (inactive)
7 | Cc1ccc(-c2nc(N)n(C(=O)c3cccnc3)n2)cc1 | 86.5% | 87.5% (inactive) | 86.5% (inactive) | 95.1% (inactive) | 105% (inactive) | 19.1% (inactive) | 85.7% | 105% | -3.08% (inactive) | 0.33% (inactive)
8 | COC(=O)c1ccc(Oc2nc(NC(C)C)nc(N(C)C)n2)cc1 | 102% | 91.5% (inactive) | 102% (inactive) | 97.2% (inactive) | 89.5% (inactive) | -7.6% (inactive) | 97.1% | 89.5% | -5.14% (inactive) | -2.46% (inactive)
9 | Cc1cc(Cl)ccc1NC(=O)CSc1nnc(Cc2cccs2)n1Cc1ccco1 | 77.5% | 95.5% (inactive) | 77.5% (inactive) | 68.3% (inactive) | 77.2% (inactive) | -8.29% (inactive) | 85.5% | 77.2% | -3.92% (inactive) | 1.97% (inactive)
10 | CC1(C)CC(=O)c2cnc(NC(=O)CSc3nc4ccccc4o3)nc2C1 | 96% | 98.5% (inactive) | 96% (inactive) | 81.4% (inactive) | 105% (inactive) | 9.52% (inactive) | 95.7% | 105% | -4.46% (inactive) | 0.83% (inactive)
11 | CCOC(=O)N1CCC(Nc2c(-c3ccc(C)cc3)c(=O)c2=O)CC1 | 88.5% | 100% (inactive) | 88.5% (inactive) | 100% (inactive) | 94.5% (inactive) | 11.5% (inactive) | 83% | 94.5% | -8.42% (inactive) | -8.73% (inactive)
12 | CC1(C)OC(=O)N(c2cccnc2)C1(C)O (stereo not given) | 117% | 83% (inactive) | 117% (inactive) | 100% (inactive) | 91.5% (inactive) | 11.6% (inactive) | 80% | 91.5% | -5.6% (inactive) | 3.02% (inactive)
13 | CCc1nc(N[C@@H](Cc2c[nH]c3ccccc23)C(=O)O)c2oc3ccccc3c2n1 | 100% | 81% (inactive) | 100% (inactive) | 71.7% (inactive) | 82.1% (inactive) | -14.6% (inactive) | 96.7% | 82.1% | -5.07% (inactive) | -3.44% (inactive)
14 | Cc1cc(NS(=O)(=O)c2ccc(NC(=O)C(C)N3C(=O)c4ccccc4C3=O)cc2)nc(C)n1 (stereo not given) | 99% | 92% (inactive) | 99% (inactive) | 112% (inactive) | 97.4% (inactive) | 5.72% (inactive) | 91.7% | 97.4% | -2.89% (inactive) | 5.25% (inactive)
15 | Cc1c(C#N)c(N)c(C(=O)c2ccccc2)n1Cc1ccccc1 | 83.5% | 122% (inactive) | 83.5% (inactive) | 97.3% (inactive) | 87.4% (inactive) | 0.08% (inactive) | 87.3% | 87.4% | -7.57% (inactive) | -16.4% (inactive)
16 | COc1ccc(CC(=O)NCc2ccccc2)cc1S(=O)(=O)N1CCOCC1 | 110% | 106% (inactive) | 110% (inactive) | 93.5% (inactive) | 89% (inactive) | -9.06% (inactive) | 98.1% | 89% | -2.5% (inactive) | 5.82% (inactive)
